Assays:
claudin-1 [1] = target: T1, claudin-1 (Mus musculus, UniProt O88551); type: in vivo, CPC;Apc mice; details: wide-field NIR fluorescence after intravenous administration
T1 sequence (O88551 1-211): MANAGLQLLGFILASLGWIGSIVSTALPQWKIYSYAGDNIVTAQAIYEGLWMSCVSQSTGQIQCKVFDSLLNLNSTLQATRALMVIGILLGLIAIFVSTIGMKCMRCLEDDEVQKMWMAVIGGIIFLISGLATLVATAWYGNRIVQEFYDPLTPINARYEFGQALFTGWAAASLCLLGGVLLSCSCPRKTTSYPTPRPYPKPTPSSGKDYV
How it was run: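 Mice aged 2–4 months ate chlorophyll-free chow for 1 week, were fasted 4–6 h and had the colon rinsed with water. They were under isoflurane 2–4% in oxygen (0.5 L/min). A rigid endoscope in the distal colon gave 671 nm excitation; 200 μM peptide in 200 μL PBS was given i.v. Images were taken 0–24 h and normalised to coregistered reflectance. T/B ratios used mean intensity of three 20×20 μm2 regions each for adenoma and adjacent normal mucosa. Control peptide was imaged in the same mouse 7 days later. n = 6 mice per group; data log-transformed; paired t tests.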

claudin-1 [2] = target: T1, claudin-1; test: Side-view confocal endomicroscopy of colon in vivo; parameters: species or system CPC;Apc mice; details: for Binding/staining pattern in normal colon on confocal images: in vivo, ~1 hour after i.v. 200 μM in 200 μL PBS
[3] = Serum stability by HPLC, incubation in mouse serum ex vivo; type: in vitro ADME; details: 30 uM peptide in mouse serum at 37 °C, supernatant analysed by HPLC
How it was run: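 Peptide at 30 uM was incubated in mouse serum at 37 °C for up to 24 h. Samples were taken at 0, 1, 2 and 24 h and centrifuged at 14,000 rpm. Supernatant aliquots were analysed by HPLC at each time point.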

[4] = Biodistribution in major organs; parameters: species or system CPC;Apc mice; details: organs ex vivo ~1 hour after i.v. injection, IVIS, n = 6
How it was run: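 CPC;Apc mice received 200 μL PBS containing 200 μM labelled peptide, control peptide or free Cy5.5 i.v. They were sacrificed ~1 h later. Organs were rinsed in cold PBS, dried and imaged unperfused (ex 640 nm, em 720 nm). Intensity was averaged from three regions per organ. Values were log-transformed and fitted to an ANOVA with 24 means (3 groups, 8 tissues) plus mouse effects.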

claudin-1 [5] = target: T1, claudin-1; test: Ex vivo peptide staining; type: binding; details: for Mean fluorescence intensity, adenoma vs normal: ex vivo staining, 0.5 μM peptide, paired t tests, n = 6 per group
How it was run: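 Distal colon was opened, rinsed in cold PBS, fixed ~48 h in 10% neutral-buffered formalin, moved to 70% ethanol and processed for histology. Adjacent sections were deparaffinized and antigen-retrieved. Blocking was 2% BSA ~1 h, then 0.5 μM peptide for 10 min. For colocalization, peptide came first, then anti-claudin-1 antibody detected with AF488 goat anti-rabbit IgG. Imaged by inverted confocal microscopy.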

[6] = ex vivo, peptide then anti-claudin-1 antibody-AF488, merged image

Row | Fluorescence signal from nonpolypoid adenoma (claudin-1 [1]) | Peptide stability in mouse serum by HPLC at 24 hours [3] | Mean fluorescence intensity, adenoma vs adjacent normal colon [4] | Correlation ρ of co-staining with anti-claudin-1 antibody, adenoma (claudin-1 [5]; [6]) | Correlation ρ of co-staining with anti-claudin-1 antibody, normal colon (claudin-1 [5]; [6]) | Fluorescence signal from polypoid adenoma (claudin-1 [1]) | Staining of adenoma and normal colon sections (claudin-1 [5]; 0.5 μM peptide for 10 minutes on formalin-fixed sections, confocal microscope) | Substance | Mean fluorescence intensity, adenoma vs adjacent normal colon (claudin-1 [2]; confocal, ~1 hour after injection, paired t test, n = 11 mice) | Binding/staining pattern in normal colon on confocal images (claudin-1 [2]) | Mean fluorescence intensity, adenoma vs normal (claudin-1 [5])
1 | increased intensity | signs of peptide breakdown | significantly greater | 0.66 | 0.60 | – | – | RTSPSSR [RTS*-Cy5.5] | significantly greater for adenoma than for adjacent normal colon | binding at tight junctions in between cells | significantly greater for adenoma vs normal
2 | minimal signal | – | – | – | – | minimal signal | Minimal signal | SPTSSRR [SPT*-Cy5.5, reference compound] | – | vague appearance of crypt structures | No difference
